Measurements reported in ChEMBL document CHEMBL4011621, “A Novel Series of Highly Potent Small Molecule Inhibitors of Rhinovirus Replication” (J Med Chem, 2017).
Calls of active or inactive are those of the source. The rule behind the calls is not given here.

Columns and labels:
[1] = tested on: rhinovirus B14; test: Antiviral activity against Human rhinovirus B14 infected in H1HeLa cells assessed as decrease in viral dsRNA at 6 times EC50 treated every 1 hr for 6 hrs after infection by DAPI staining based immunofluorescence assay; type: functional, cell-based
Method in brief: (§1)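 Cells were infected with hRV type 14 or type 16 at MOI 1. Compound was given 1 h before infection, at infection (0 h), or at later hourly time points. At 9 h post-infection, cells were fixed in ice-cold methanol–acetone 3:1 and stained with anti-dsRNA antibody (J2), an Alexa Fluor 488 anti-mouse secondary and DAPI, then imaged. Infected-cell count over total nuclei was expressed as % of untreated virus control; mean ± SD, three experiments.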

[2] = tested on: rhinovirus A16; test: Antiviral activity against Human rhinovirus A16 infected in human H1HeLa cells assessed as protection against virus induced cytopathic effect after 3 days by MTT assay; type: functional, cell-based; conditions: Rhinovirus A, H1-HeLa, 72 h
Method in brief: (§2)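 CPE-reduction assay in H1HeLa cells plated 2 d before. Equal volumes of virus and compound were added and held at 33 °C for 3 d under CO2. Supernatant was removed, then MTT was added for 1 h at 37 °C. Formazan was dissolved and read at 540 nm against a 690 nm reference. Survival was scaled between uninfected untreated wells (100%) and virus-only wells (0%); mean ± SD, three experiments.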

[3] = tested on: rhinovirus B14; test: Antiviral activity against Human rhinovirus B14 infected in human H1HeLa cells assessed as protection against virus induced cytopathic effect after 3 days by MTT assay; type: functional, cell-based; conditions: Rhinovirus B, H1-HeLa, 72 h
[4] = tested on: rhinovirus B14; test: Antiviral activity against Human rhinovirus B14 infected in H1HeLa cells assessed as decrease in viral dsRNA at 6 times EC50 treated simultaneously with infection by DAPI staining based immunofluorescence assay; type: functional, cell-based; method in brief: as §1
[5] = tested on: rhinovirus B14; test: Antiviral activity against Human rhinovirus B14 harboring VP1 C199Y mutant infected in human HeLa Rh cells assessed as protection against virus induced cytopathic effect after 3 days by MTT assay; type: functional, cell-based
[6] = tested on: rhinovirus A16; test: Antiviral activity against Human rhinovirus A16 infected in H1HeLa cells assessed as decrease in viral dsRNA at 6 times EC50 treated 1 hr prior to infection by DAPI staining based immunofluorescence assay; type: functional, cell-based; method in brief: as §1
[7] = Selectivity index, ratio of CC50 for human HeLa cells to EC50 for human poliovirus 3 infected in human HeLa cells; type: toxicity, cell-based; conditions: read-out: Ratio CC50/EC50
Method in brief: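 SI = CC50/EC50 in HeLa cells. CC50 = 50% cell death by MTT. EC50 = 50% inhibition of PV3 CPE by MTT after 2 d at 37 °C, survival scaled to uninfected (100%) and virus-only (0%) wells. At least three independent experiments.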

[8] = Antiviral activity against Human rhinovirus A71 infected in human H1HeLa cells assessed as protection against virus induced cytopathic effect after 3 days by MTT assay; type: functional, cell-based; conditions: Rhinovirus A, H1-HeLa, 72 h; method in brief: as §2
[9] = Selectivity index, ratio of CC50 for human H1HeLa cells to EC50 for Human rhinovirus A71 infected in human H1HeLa cells; type: toxicity, cell-based; conditions: read-out: Ratio CC50/EC50
Method in brief: (§3)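 H1HeLa cells plated 2 d ahead; virus plus compound (equal volumes) incubated 33 °C, 3 d, CO2. MTT 1 h at 37 °C, A540/A690. Survival scaled between uninfected untreated (100%) and virus-only (0%) wells to give EC50. CC50 = 50% cell death by MTT in H1HeLa. SI = CC50/EC50; at least three independent experiments.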

[10] = tested on: Poliovirus 3; test: Antiviral activity against Human poliovirus 3 infected in human HeLa cells assessed as protection against virus induced cytopathic effect after 2 days by MTT assay; type: functional, cell-based; conditions: Enterovirus C, 48 h
Method in brief: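 HeLa cells; MTT-based CPE reduction. Virus and compound added in equal volumes, incubated 37 °C for 2 d in CO2. Supernatant removed, MTT 1 h at 37 °C, formazan dissolved, absorbance 540 nm (690 nm reference). Uninfected untreated wells = 100% survival, virus-only = 0%. EC50 = 50% inhibition; means ± SD, three experiments.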

[11] = tested on: rhinovirus B14; test: Antiviral activity against Human rhinovirus B14 infected in H1HeLa cells assessed as decrease in viral dsRNA at 6 times EC50 treated 1 hr prior to infection by DAPI staining based immunofluorescence assay; type: functional, cell-based; method in brief: as §1
[12] = Cytotoxicity aganist human HeLa cells assessed as decrease in cell viability after 2 days by MTT assay; type: cell-based
[13] = tested on: rhinovirus A21; test: Antiviral activity against Human rhinovirus A21 infected in human H1HeLa cells assessed as protection against virus induced cytopathic effect after 3 days by MTT assay; type: functional, cell-based; conditions: Rhinovirus A, H1-HeLa, 72 h; method in brief: as §2
[14] = tested on: rhinovirus B14; test: Antiviral activity against Human rhinovirus B14 harboring VP1 A150V/E276K double mutant infected in human HeLa Rh cells assessed as protection against virus induced cytopathic effect after 3 days by MTT assay; type: functional, cell-based
[15] = Cytotoxicity against human H1HeLa cells assessed as decrease in cell viability after 3 days by MTT assay; type: cell-based, H1-HeLa
[16] = tested on: rhinovirus B14; test: Antiviral activity against Human rhinovirus B14 infected in H1HeLa cells assessed as decrease in viral dsRNA at 6 times EC50 treated every 1 hr for 9 hrs after infection by DAPI staining based immunofluorescence assay; type: functional, cell-based; method in brief: as §1
[17] = tested on: rhinovirus A16; test: Antiviral activity against Human rhinovirus A16 infected in H1HeLa cells assessed as decrease in viral dsRNA at 6 times EC50 treated simultaneously with infection by DAPI staining based immunofluorescence assay; type: functional, cell-based; method in brief: as §1
[18] = Selectivity index, ratio of CC50 for human H1HeLa cells to EC50 for Human rhinovirus A21 infected in human H1HeLa cells; type: toxicity, cell-based; conditions: read-out: Ratio CC50/EC50; method in brief: as §3
[19] = Selectivity index, ratio of CC50 for human H1HeLa cells to EC50 for Human rhinovirus B14 infected in human H1HeLa cells; type: toxicity, cell-based; conditions: read-out: Ratio CC50/EC50; method in brief: as §3
[20] = Cytotoxicity against human HeLa Rh cells assessed as decrease in cell viability after 3 days by MTT assay; type: cell-based
[21] = tested on: rhinovirus A16; test: Antiviral activity against Human rhinovirus A16 infected in H1HeLa cells assessed as decrease in viral dsRNA at 6 times EC50 treated every 1 hr for 9 hrs after infection by DAPI staining based immunofluorescence assay; type: functional, cell-based; method in brief: as §1

SMILES	EC50 [3] [nM]	selectivity ratio [7]	EC50 [8] [nM]	selectivity ratio [9]	EC50 [10] [nM]	CC50 at 48 h [12] [nM]	EC50 [13] [nM]	CC50 at 72 h [15] [nM]	selectivity ratio [18]	selectivity ratio [19]	other results
CCOC(=O)/C=C/[C@H](C[C@@H]1CCNC1=O)NC(=O)[C@@H](CC(=O)[C@@H](NC(=O)c1cc(C)on1)C(C)C)Cc1ccc(F)cc1 [RUPINTRIVIR]	–	–	–	–	–	–	–	–	–	–	Activity [1]: Active; EC50 [2]: 30 nM
Cc1cc(CCCOc2c(C)cc(-c3noc(C(F)(F)F)n3)cc2C)on1 [PLECONARIL]	75 to 92	19	9.4	2100	1400	25900	73	19700	270	210	Activity [4]: Active; EC50 [5]: 2310 nM; Activity [6]: Active; Activity [11]: Active; EC50 [14]: 1490 nM; EC50 [2]: 350 nM; Activity [16]: inactive; Activity [17]: Active; CC50 at 72 h [20]: > 10000 nM
CNC(=O)c1cc(Oc2ccc3c(C)c(C(=O)OCC(C)C)sc3c2)ccn1	10100	14	380	96	2000	28200	1500	36600	24	3.6	–
CCCOC(=O)c1sc2cc(Oc3ccnc(C(=O)NC)c3)ccc2c1C	2900	80	64	580	710	57100	330	37400	110	13	–
CNC(=O)c1cc(Oc2ccc3cc(C(=O)OC(C)C)n(C)c3c2)ccn1	820	5.1	7.1	1500	9100	46100	64	10300	160	13	–
CCOc1noc2cc(OCCC3CCN(c4ccc(C)nn4)CC3)ccc12 [VAPENDAVIR]	–	–	–	–	–	–	–	–	–	–	CC50 at 72 h [20]: 721000 nM
CNC(=O)c1cc(Oc2ccc3ccc(C(=O)OC(C)C)cc3c2)ccn1	1800	870	19	730	10	8700	480	13800	29	7.7	–
CCOC(=O)c1sc2cc(Oc3ccnc(C(=O)NC)c3)ccc2c1C	1700	> 1100	340	150	93	> 100000	290	50900	180	30	–
CCOC(=O)c1sc2cc(Oc3cccc(C(=O)NC)c3)ccc2c1C	3400	20	150	34	380	7700	85	5100	60	1.5	–
CCOC(=O)c1ccc2cc(Oc3ccnc(C(=O)NC)c3)ccc2c1	2100	83	3.5	10000	410	34100	91	35300	390	17	–
CCOC(=O)c1sc2cc(Oc3ccnc(C(=O)NC)c3)ccc2c1C#N	82500	> 1.8	540	> 190	55400	> 100000	20700	> 100000	> 4.8	> 1.2	–
CNC(=O)c1cc(Oc2ccc3c(C)c(C(=O)OC(C)C)sc3c2)ccn1	70 to 83	150	15	1200	63	9600	78	18100	230	220	Activity [21]: inactive; Activity [4]: Active; EC50 [5]: 2370 nM; Activity [6]: Active; Activity [11]: Active; EC50 [14]: 264 nM; EC50 [2]: 230 nM; Activity [16]: inactive; Activity [17]: Active; CC50 at 72 h [20]: > 3000 nM
CCOC(=O)c1cc2ccc(Oc3ccnc(C(=O)NC)c3)c(Cl)c2s1	12400	> 1.7	200	> 500	58700	> 100000	7700	> 100000	> 13	> 8.1	–
C#CC[C@@H](C(=O)N[C@H](/C=C/C(=O)OCC)C[C@@H]1CCNC1=O)n1cccc(NC(=O)c2cc(C)on2)c1=O [IMOCITRELVIR]	45	–	–	–	–	–	–	–	–	–	EC50 [5]: 56 nM; EC50 [14]: 49 nM; CC50 at 72 h [20]: > 3000 nM
CCOC(=O)c1ccc2ccc(Oc3ccnc(C(=O)NC)c3)cc2c1	2100	1400	48	430	9.5	13200	270	20800	77	9.9	–
